Active and inactive are the calls of the source. The rule behind the calls is not given here.
Tests used:
MT4 = test: Cytotoxicity against human MT4 cells after 2 days; type: cell-based; settings: mt4, 48 h
[1] = Therapeutic index, ratio of CC50 for human MT4 cells to IC50 for HIV-1 NL4-3; type: cell-based; settings: read-out: Ratio CC50/IC50
Summary of the method: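 TI calculated as CC50 (mock-infected MT-4 growth, 2 days) divided by IC50 (HIV-1 NL4-3 replication in MT-4 cells, p24 ELISA at day 4).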

[2] = system: Human immunodeficiency virus 1; test: Antiviral activity against HIV1 NL4-3 infected in human MT4 cells assessed as p24 antigen level after 4 days by ELISA; type: functional, organism-based; settings: Human immunodeficiency virus 1, NL4-3, MT4, 96 h
Summary of the method: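 MT-4 cells infected with HIV-1 NL4-3 variants at MOI 0.01; supernatants harvested day 4 post-infection for p24 antigen capture ELISA. IC50 is the concentration inhibiting replication by 50%; values are averages of at least three separate experiments.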

[3] = system: Human immunodeficiency virus 1; test: Ratio of bevirimat IC50 to compound IC50 for HIV1 NL4-3 infected in human MT4 cells; type: functional
Summary of the method: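 MT-4 cells were infected with HIV-1 NL4-3 at MOI 0.01. Day-4 supernatant p24 was measured by ELISA. IC50 is the concentration giving 50% inhibition of replication, from averages of at least three separate experiments. The ratio divides the bevirimat IC50 by the compound IC50, both from this assay.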

[4] = system: Human immunodeficiency virus 1; test: Antiviral activity against HIV1 infected in human TZM-bl cells assessed as reduction of viral entry after 48 hrs by luciferase reporter gene assay; type: functional, organism-based
Summary of the method: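 Single-round infection of TZM-bl cells (HeLa clone expressing CD4/CCR5 with HIV-1 LTR-driven firefly luciferase) with HIV-1 at 200 TCID50 mixed with test samples. After 48 h, medium was replaced with Bright-Glo reagent and luminescence read. IC50 is the concentration giving 50% RLU reduction versus virus-control wells after background subtraction.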

[5] = system: Human immunodeficiency virus 1; test: Antiviral activity against HIV1 infected in human TZM-bl cells assessed as reduction of viral […] after 48 hrs by luciferase reporter gene assay; type: functional, organism-based
Summary of the method: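 Single-round infection of TZM-bl cells (HeLa clone expressing CD4 and CCR5, HIV-1 LTR-driven firefly luciferase) with HIV-1 at 200 TCID50 mixed with samples. Luminescence read after 48 h. IC50 is the concentration giving 50% lower RLU than virus control wells, after subtracting background RLU.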

[6] = Metabolic stability in human liver microsomes assessed as compound remaining at 1 uM after 60 mins by HPLC-MS analysis; type: ADME, Microsome; settings: read-out: Stability
Summary of the method: (§1)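 Pooled human liver microsomes at 0.1 mg/mL in 0.1 M potassium phosphate pH 7.4 with 5 mM MgCl2. Compound at 1 μM final; reaction started with 1.0 mM NADPH (final) at 37 °C, duplicate incubations. Quenched with ice-cold acetonitrile at 0, 5, 15, 30, 60 min. Parent measured by LC-ESI-MS (SIM), remaining percentage relative to 0 min. t1/2 = 0.693/k from log-linear slope.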

Liver microsomes = test: Half life in human liver microsomes at 1 uM; type: ADME, Microsome; summary of the method: as §1
Homo sapiens = species: Homo sapiens; test: Elimination half life in human; type: ADME, organism-based; settings: in vivo

C=C(C)[C@@H]1CC[C@]2(C(=O)N3CCC(CCCC(=O)NCCN4CCOCC4)CC3)CC[C@]3(C)[C@H](CC[C@@H]4[C@@]5(C)CC[C@H](OC(=O)CC(C)(C)C(=O)O)C(C)(C)[C@@H]5CC[C@]43C)[C@@H]12
CC50 (MT4): 10 µM
selectivity ratio [1]: 286
IC50 [2]: 0.035 µM
Ratio IC50 [3]: 3
Activity [4]: inactive

C=C(C)[C@@H]1CC[C@]2(C(=O)N3CCN(CCCCC(=O)O)CC3)CC[C@]3(C)[C@H](CC[C@@H]4[C@@]5(C)CC[C@H](OC(=O)CC(C)(C)C(=O)O)C(C)(C)[C@@H]5CC[C@]43C)[C@@H]12
Activity [5]: Active
CC50 (MT4): 13.2 µM
selectivity ratio [1]: 2240
IC50 [2]: 0.0059 µM
Ratio IC50 [3]: 15
Activity [4]: inactive
remaining at 1 h, 1 µM [6]: 86.2%
t1/2 (Liver microsomes): 5.45 h

C=C(C)[C@@H]1CC[C@]2(C(=O)N3CCC(CCCC(=O)NCCCN4CCOCC4)CC3)CC[C@]3(C)[C@H](CC[C@@H]4[C@@]5(C)CC[C@H](OC(=O)CC(C)(C)C(=O)O)C(C)(C)[C@@H]5CC[C@]43C)[C@@H]12
CC50 (MT4): 10 µM
selectivity ratio [1]: 321
IC50 [2]: 0.031 µM
Ratio IC50 [3]: 3
Activity [4]: inactive

C=C(C)[C@@H]1CC[C@]2(C(=O)OCOCCOC)CC[C@]3(C)[C@H](CC[C@@H]4[C@@]5(C)CC[C@H](OC(=O)CC(C)(C)C(=O)O)C(C)(C)[C@@H]5CC[C@]43C)[C@@H]12
Activity [5]: Active
CC50 (MT4): 12.1 µM
selectivity ratio [1]: 261
IC50 [2]: 0.046 µM
Ratio IC50 [3]: 2
Activity [4]: inactive

C=C(C)[C@@H]1CC[C@]2(C(=O)O)CC[C@]3(C)[C@H](CC[C@@H]4[C@@]5(C)CC[C@H](OC(=O)CC(C)(C)C(=O)O)C(C)(C)[C@@H]5CC[C@]43C)[C@@H]12 [BEVIRIMAT]
CC50 (MT4): 14.2 µM
selectivity ratio [1]: 171
IC50 [2]: 0.087 µM
Activity [4]: inactive
beta t1/2 (Homo sapiens): 56.3 h

C=C(C)[C@@H]1CC[C@]2(C(=O)N3CCN(CCCC(=O)O)CC3)CC[C@]3(C)[C@H](CC[C@@H]4[C@@]5(C)CC[C@H](OC(=O)CC(C)(C)C(=O)O)C(C)(C)[C@@H]5CC[C@]43C)[C@@H]12
CC50 (MT4): 13 µM
selectivity ratio [1]: 1180
IC50 [2]: 0.011 µM
Ratio IC50 [3]: 7.9
Activity [4]: inactive
